Hits are enriched below; roughly 2.1% of the tested compounds scored in any of these assays.
p97 ATPase inh = blocks human p97 ATPase activity | P55072 | recombinant p97 ATPase, Kinase-Glo ATP luminescence, 3 h | inhibition, % at 8 µM | 220,000 tested, 0.42% active | AID 1481; in the data active = inhibition above about 15%;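 note: 0% = DMSO vehicle and 100% = wells lacking enzyme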
Hck-Nef inh = blocks Nef-activated human Hck kinase. 220,000 tested, 0.68% active. Recombinant Hck-YEEI plus Nef, Z-Lyte FRET kinase assay. P08631. inhibition, % at 20 µM;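 active = Hck-Nef kinase inhibition above about 50%, limit read from the data; inactive = inhibition below that limit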;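 note: 0% = DMSO with Hck plus Nef and 100% = Hck alone without Nef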
Target sequence (P08631 whole entry, looked up): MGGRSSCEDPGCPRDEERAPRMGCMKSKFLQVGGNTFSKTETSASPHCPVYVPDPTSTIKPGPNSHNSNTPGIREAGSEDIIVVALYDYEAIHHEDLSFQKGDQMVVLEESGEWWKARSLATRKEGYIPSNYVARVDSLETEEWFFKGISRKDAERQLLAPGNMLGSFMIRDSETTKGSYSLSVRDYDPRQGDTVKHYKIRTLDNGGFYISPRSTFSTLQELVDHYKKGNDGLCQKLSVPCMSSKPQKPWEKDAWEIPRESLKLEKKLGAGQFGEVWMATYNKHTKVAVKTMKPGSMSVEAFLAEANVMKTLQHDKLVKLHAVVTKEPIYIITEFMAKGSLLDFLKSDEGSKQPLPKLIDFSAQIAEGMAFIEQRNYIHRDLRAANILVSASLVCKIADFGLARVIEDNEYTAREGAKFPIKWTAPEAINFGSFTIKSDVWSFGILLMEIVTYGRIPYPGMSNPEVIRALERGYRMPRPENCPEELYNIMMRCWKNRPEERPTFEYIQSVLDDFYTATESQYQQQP
RanGTP-Imp inh = disruptors of Ran-importin-beta complex formation – biochemical, FRET, CFP-Ran, YFP-importin-beta, homogeneous, primary screen | 300,000 tested, 1.1% active | cell-free CFP-Ran/YFP-importin-beta FRET ratio | inhibition, % (concentration not given with the values);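 active = more than half of the replicate wells show a fall in the fluorescence ratio signal beyond about 16%, limit read from the data, passing the limit was not always enough; inconclusive = exactly half of the replicate wells pass the set limit; inactive = fewer than half of replicates pass the limit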;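 note: 0% = DMSO wells and 100% = Ran loaded with GDP instead of GTP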
Runt-CBFb FRET = Runt domain-CBFb interaction inhibition | Q01196+Q13951 | Cerulean-Runt/Venus-CBFb FRET ratio 530/480, 1 h | inhibition, % at 20 µM | 220,000 tested, 0.46% active | AID 1496;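 active = inhibition over about 50% at 20 µM in the single-dose screen, limit read from the data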;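 note: 0% = DMSO wells and 100% = excess unlabeled CBFb competitor control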
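Measured by: fluorescence energy transfer, 422 nm excitation, 530/480 nm emission; test system: Cerulean-tagged RUNX1 Runt domain (FRET donor) fusion protein; buffer or medium: Tris pH 7.5 buffer with BSA; compound: one dose, 20 µM compound, 1% DMSO; times: two 1 h room-temperature incubations shielded from light; benchmarks: unlabeled CBFb 5 µM, positive control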
Runt-SMMHC FRET = blocks binding of human RUNX1 Runt domain to CBFb-SMMHC | Q01196+Q13951 | Cerulean-Runt/Venus-CBFb-SMMHC FRET ratio 530/480, 1 h | inhibition, % at 20 µM | 220,000 tested, 0.74% active;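 active = mean inhibition across duplicate retests at 20 µM reaching about 50%, limit read from the data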;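 note: 0% = DMSO wells and 100% = wells with excess untagged CBFb-SMMHC; inhibitors lower the FRET ratio by blocking Runt binding to CBFb-SMMHC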
TbHK1 inh = blocks Trypanosoma brucei hexokinase 1 activity. recombinant TbHK1, G6PDH-coupled NADH A340. inhibition, % at 10 µM. 220,000 tested, 0.11% active. AID 1430;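 active = inhibition of 50% or more in the single-dose primary screen; inactive = inhibition below 50%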
p97 confirm = confirmation of human p97 ATPase inhibitors; shares compounds with p97 ATPase inh; 760 tested, 44% active; recombinant p97 ATPase, Kinase-Glo ATP luminescence; inhibition, % at 8 µM;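 active = percent inhibition of p97 ATPase above a set limit, the primary screen's mean plus 3 SD, cut at about 15% in these data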;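 note: 0% = DMSO wells and 100% = wells lacking p97 protein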
Runt-CBFb TRFRET = disrupts human RUNX1 Runt domain binding to CBFb; 480 tested, 20% active; TR-FRET RUNX1 Runt domain-CBFb binding; shares compounds with Runt-CBFb FRET; inhibition, % at 20 µM; in the data active = inhibition above about 40%
YIC counter = counter-screen: alters YIC FRET probe signal; IC50, µM; 1,000 tested, 40% active; Purified YIC probe, intramolecular FRET ratio YFP/CFP; shares compounds with RanGTP-Imp inh;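 active = fitted half-maximal inhibitory concentration no more than tenfold above the top dose tested; inconclusive = flat fit with 30 to 70% activity, or poor fit; inactive = half-maximal concentration beyond tenfold above the top dose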
Hck Nef conf = Hck-Nef kinase inhibition, confirmation. Recombinant Hck-YEEI:Nef, Z-Lyte FRET kinase assay. 1,300 tested, 28% active. shares compounds with Hck-Nef inh. calls only at 10 µM;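 active = average inhibition of at least 50%, with Z-scores no higher than 3 in both the phospho-tyrosine peptide and fluorescence counterscreens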
An asterisk follows results filed as active; i = inactive; ? = inconclusive; nt = no result given; + = active, no number.

SMILES | p97 ATPase inh | Hck-Nef inh | RanGTP-Imp inh | Runt-CBFb FRET | Runt-SMMHC FRET | TbHK1 inh | others
O=C(c1cccc(C(F)(F)F)c1)N1C[C@H]2C[C@@H](C1)c1cccc(=O)n1C2 | nt | nt | 2 | nt | nt | nt
O=C(NCCN1CCOCC1)c1ccc(Cl)nc1Cl | -5 | 8 | 10 | 0 | 0 | 8
CCN(CC)C(=O)c1ccc2c(c1)C1C(Cl)C(Sc3ccccc3[N+](=O)[O-])CC1C(C(=O)O)N2 (stereo not given) | -3 | 63* | 1 | 11 | 2 | -3 | Hck Nef conf=i
CC(c1ccccc1)[n+]1ccccc1 (stereo not given) | nt | nt | 4 | nt | nt | nt
O=C1NC(=O)N(Cc2ccccc2)C(=O)/C1=C\N1CCCc2ccccc21 | 6 | 0 | 27* | 37 | 48 | 13 | YIC counter=>50
O=C(O)Cn1cc(/C=C2\C(=O)NC(=O)N(Cc3ccco3)C2=O)c2ccccc21 | 5 | 74* | -2 | 19 | -9 | 7 | Hck Nef conf=i
O=C(N/N=C/c1c(O)n(Cc2ccco2)c(=O)[nH]c1=O)c1ccccc1O | 8 | 23 | -3 | 4 | 3 | -26
Cc1c(C(=O)N2CCC3(CC2)OCCO3)sc2ncnc(N3CCc4ccccc4C3)c12 | 2 | 12 | -3 | -4 | 2 | -5
CCCCCCCCN=Cc1c(O)[nH]c(=O)[nH]c1=O | 5 | 2 | 0 | 1 | -5 | -7
Nc1c(C(=O)NCCc2ccccc2)c2nc3ccccc3nc2n1CCN1CCOCC1 | -5 | 53* | 78* | 58* | 91* | -15 | Runt-CBFb TRFRET=23;Hck Nef conf=i
C/C(CC(c1ccccc1)c1c(O)c2ccccc2oc1=O)=N\NC(N)=S (stereo not given) | 4 | -4 | 3 | 1 | 4 | 0
CCOC(=O)c1ccccc1C(=O)OCC | nt | nt | 6 | nt | nt | nt
Cc1ccc2c(c1)N(C(=O)CCC(=O)N1CCC3(CC1)OCCO3)CC(C)O2 (stereo not given) | nt | nt | -2 | nt | nt | nt
Cc1cccc(-n2c(O)c(/C=C/C=Nc3ccccc3)c(=O)[nH]c2=O)c1 | 1 | 6 | 34* | 31 | 75 | -9 | YIC counter=2.8*
CCC(C)OC(=O)c1c(N)n(Cc2cccs2)c2nc3ccccc3nc12 (stereo not given) | -2 | 7 | 12 | 53* | 94* | -3 | Runt-CBFb TRFRET=29
N#CC(C#N)=C(N)c1cccnc1 | 3 | 3 | ? | 0 | -2 | -6
CC(=O)O[C@@H]1/C=C/[C@](C)(O)C[C@@H](C)C/C=C/[C@H]2[C@@H]3O[C@]3(C)[C@@H](C)[C@H]3[C@H](Cc4ccccc4)NC(=O)[C@@]312 | nt | nt | -1 | nt | nt | nt
COCCNC(=O)c1c(NC(=O)c2ccco2)n(Cc2ccccc2)c2nc3ccccc3nc12 | -3 | 8 | 31* | 33 | 98* | -16 | YIC counter=0.93*
C=CCNC(=S)/N=C/c1c(O)[nH]c(=O)[nH]c1=O | 2 | 83* | -1 | 2 | -6 | -1 | Hck Nef conf=i
CCN(CC)CCN=Cc1c(O)n(CCc2ccccc2)c(=O)[nH]c1=O | 7 | 62* | 1 | 1 | 3 | 1 | Hck Nef conf=i
O=C1NC(=O)C(=Cc2coc3ccccc3c2=O)C(=O)N1 | 2 | 97* | -1 | -1 | -4 | -19 | Hck Nef conf=+
Cn1cccc1/C=C1/C(=O)NC(=S)N(Cc2ccc(F)cc2)C1=O | 2 | 32 | -2 | 10 | 11 | 6
CNS(=O)(=O)c1ccc(N=Cc2c(O)n(-c3cccc(C)c3)c(=O)[nH]c2=O)cc1 | 2 | 19 | -1 | 0 | -21 | -13
C=CCn1c(O)c(C(C)=NCCc2ccccc2)c(=O)[nH]c1=O | 1 | -2 | 23* | 1 | -4 | -2 | YIC counter=>50
Cc1cc(OCC(=O)NCc2ccc(S(N)(=O)=O)cc2)c2c3c(c(=O)oc2c1)CCC3 | nt | nt | 1 | nt | nt | nt
SMILES | p97 ATPase inh | Hck-Nef inh | RanGTP-Imp inh | Runt-CBFb FRET | Runt-SMMHC FRET | TbHK1 inh | others
Cc1nn(Cc2ccccc2)c(C)c1C(=O)NCc1ccccc1F | 1 | 0 | -1 | nt | -7 | 5
Nc1c(C(=O)NCCN2CCOCC2)c2nc3ccccc3nc2n1Cc1ccco1 | 7 | 58* | 64* | 72* | nt | -13 | Hck Nef conf=i
Cc1ccc(NC(=O)CCNC(=O)N2C[C@H]3C[C@@H](C2)c2cccc(=O)n2C3)c(C)c1 | nt | nt | -2 | nt | nt | nt
COCCOC(=O)C1=C(C)OC(N)=C(C(=O)OC)C12C(=O)Nc1ccccc12 (stereo not given) | -3 | 0 | 16* | -1 | 2 | -2 | YIC counter=>50
CCN1C(=O)NC(=O)/C(=C\c2cn(CC(=O)O)c3ccccc23)C1=O | nt | nt | 1 | nt | nt | nt
Fc1cccc(C2NCc3ccccc3-n3cccc32)c1 (stereo not given) | nt | nt | -3 | nt | nt | nt
COCCCn1c(N)c(C(=O)Nc2ccccc2)c2nc3ccccc3nc21 | -3 | 16 | 19* | 7 | 16 | -19 | YIC counter=25*
CCOC(=O)c1c(N)n(CCN2CCCCC2)c2nc3ccccc3nc12 | 0 | 29 | 51* | 41 | 99* | -4 | YIC counter=45*
OCC[n+]1c2ccccc2nc2ccc(N3CCOCC3)cc21 | -19 | 11 | 7 | 3 | 1 | -7
Cc1ccc2c(c1Cl)NC(C(=O)O)C1CC(Sc3ccccc3[N+](=O)[O-])C(Cl)C21 (stereo not given) | 7 | 44 | 1 | 20 | -14 | 7
CCCCn1c(O)c(C(C)=Nc2ccc3c(c2)CCC3)c(=O)[nH]c1=O | -4 | 10 | -1 | 0 | -1 | -4
Nc1c(C(=O)NCCN2CCOCC2)c2nc3ccccc3nc2n1Cc1ccccc1 | 35* | 95* | 63* | 78* | 81* | -29 | p97 confirm=0
CC(C)CCNC(=O)c1c(N)n(CC2CCCO2)c2nc3ccccc3nc12 (stereo not given) | -2 | 58* | 93* | 2 | 20 | -28 | Hck Nef conf=i
NC(=S)N/N=C/c1coc2ccccc2c1=O | -2 | 53* | 0 | 1 | 2 | -16 | Hck Nef conf=i
N#Cc1c(/N=C/c2ccc(O)cc2O)sc2c1C1CCN2CC1 | 0 | 4 | 39* | 64* | 59* | -13 | YIC counter=>26

Assay outcomes deposited in PubChem by several laboratories.
